{"data": "Results gathered from unrelated publications", "target": "Activated CDC42 kinase 1 (TNK2, Homo sapiens, UniProt Q07912)", "note": "Protocols differ between the studies behind these lines."}
{"SMILES": "COc1ncccc1-c1cnn2ccc(N3CCN(C(=O)OC(C)C)CC3)nc12", "test": "binding, competition with immobilised ligand", "setting": "1 µM", "quantity": "remaining binding", "result": "94%"}
{"SMILES": "COc1cc(Nc2ncc(F)c(Nc3ccc4c(n3)NC(=O)C(C)(C)O4)n2)cc(OC)c1OC", "test": "binding", "setting": "10 µM", "quantity": "inhibition", "result": "99%"}
{"SMILES": "Cn1cncc1[C@](O)(COc1ccc(C#N)cc1-c1ccc(OC(F)(F)F)cc1)c1ccc(C#N)cc1", "test": "cell-free assay, competition with immobilised ligand", "setting": "1 µM", "quantity": "remaining binding", "result": "100%"}
{"SMILES": "Cn1cc(-c2cccc(N3CCc4c(sc5c4CC(C)(C)C5)C3=O)c2CO)cc(Nc2ccncn2)c1=O", "test": "enzyme activity, inhibitor", "setting": "1 µM", "quantity": "inhibition", "result": "0%"}
{"SMILES": "Nc1ncc(-c2nc(N3CCOCC3)nc(N3CCOCC3)n2)c(C(F)F)n1", "test": "binding, competition with immobilised ligand", "setting": "10 µM", "quantity": "remaining binding", "result": "85%"}
{"SMILES": "O=c1[nH]c2ccccc2n1C1CCN(Cc2ccc(-c3[nH]c4cc5ncnc5cc4nc3-c3ccccc3)cc2)CC1", "test": "cell-free assay", "setting": "0.5 µM", "quantity": "remaining signal", "result": "92.3%"}
{"SMILES": "Cn1cc(-c2cc(F)cc(N3CCn4c(cc5c4CCCC5)C3=O)c2CO)cc(Nc2ccc(N3CCN(C4COC4)CC3)cn2)c1=O", "test": "enzyme activity, inhibitor", "setting": "0.1 µM", "quantity": "inhibition", "result": "1%"}
{"SMILES": "CC(C)(C)c1cc(C=C(C#N)C#N)cc(Br)c1O", "test": "enzyme activity, inhibitor", "setting": "0.5 µM", "quantity": "remaining activity", "result": "93.1%"}
{"SMILES": "COc1cc(Cl)c(C(=O)N[C@@H](CN[C@H]2CC[C@@H](N)CC2)Cc2ccc(C#N)cc2)cc1-c1ccc(CN[C@H](C)c2ccc(C)cc2)o1", "test": "enzyme activity, inhibitor", "setting": "1 µM", "quantity": "remaining activity", "result": "107%"}
